Each block holds one molecule with its values, some of them ahead of it. The source made the active and inactive calls. No cut-off for these calls is given here.
What was measured:
HeLa = test: Antiproliferative activity against human HeLa cells incubated for 24 hrs by sulforhodamine B assay; type: functional, cell-based
Method in brief: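 HeLa cells (1 × 10⁵ cells/mL) attached 24 h in MEM with 10% FBS, 37 °C, 5% CO2. Then treated with serial dilutions, DMSO final <0.1%, for 24 h. Fixed with 50% TCA, sulforhodamine B read-out, IC50 derived. Three independent experiments.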

MCF7 [1] = test: Antiproliferative activity against human MCF7 cells incubated for 48 hrs by sulforhodamine B assay; type: functional, cell-based; settings: MCF7, 48 h
Method in brief: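 MCF-7 cells (1 × 10⁵ cells/mL) attached 24 h in MEM with 10% FBS, 37 °C, 5% CO2. Exposed to serial dilutions, DMSO final <0.1%, for 48 h. TCA (50%) fixation, sulforhodamine B staining, IC50 determined. Three independent sets.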

Ovis aries [2] = species: Ovis aries; test: Inhibition of goat brain tubulin assembly at 20 uM incubated for 10 mins by spectrophotometry
Method in brief: (§1)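 Goat brain tubulin (12 μM; glutamate-purified, >97% pure) held 10 min on ice with compound in 25 mM PIPES, 1 mM EGTA, 3 mM MgCl2, 1 M glutamate. Then 1 mM GTP added. Assembly followed at 350 nm, 37 °C, for 20 min. Three independent experiments.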

Ovis aries [3] = species: Ovis aries; test: Binding affinity to goat brain tubulin at 6 uM […] with 10 and 30 uM paclitaxel by fluorescence based assay
MCF7 [4] = test: Induction of cell cycle arrest in human MCF7 cells assessed as accumulation at G1 phase at 5 nM incubated for 24 hrs by propidium iodide staining based flow cytometry (reference value: 49%); type: functional
MCF7 [5] = test: Induction of cell cycle arrest in human MCF7 cells assessed as accumulation at S phase at 10 nM incubated for 24 hrs by propidium iodide staining based flow cytometry (reference value: 35%); type: functional
MDA-MB-231 [6] = test: Antiproliferative activity against human MDA-MB-231 cells incubated for 24 hrs by sulforhodamine B assay; type: functional, cell-based; settings: MDA-MB-231, 24 h
Method in brief: (§2)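 Cells grown in DMEM with 2.2 g/L sodium bicarbonate, 10% FBS and antibiotic–antimycotic at 37 °C under 5% CO2. Compounds were dissolved in DMSO and diluted in medium (final DMSO <0.1%). Cells were exposed to a concentration series for 24 h, fixed with 50% TCA and stained with sulforhodamine B. IC50 was derived from three independent experiments.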

Tubulin (Homo sapiens) [7] = target: T1, Tubulin (Homo sapiens) (UniProt P68371+Q9H4B7+P0DPH7+P68366+Q13509+Q71U36+P04350+Q3ZCM7+P07437+P68363+Q9BQE3+Q6PEY2+Q13885+Q9BVA1+Q9BUF5); test: Induction of interphase microtubule network depolymerization in human MCF7 cells at 10 nM incubated for 24 hrs by immunostaining method; type: cell-based
[8] = Inhibition of goat brain tubulin assembly incubated for 10 mins by spectrophotometry; parameters: species or system Ovis aries; method in brief: as §1
MCF7 [9] = test: Induction of mitosis block in human MCF7 cells assessed as phospho-histone H3 (Ser10) staining positive cells level at 10 nM incubated for 24 hrs by immunostaining (reference value: 8 +/- 1%); type: functional
MDA-MB-231 [10] = test: Inhibition of cell migration of human MDA-MB-231 cells at 50 nM by wound closure assay; type: functional
Method in brief: (§3)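 MDA-MB-231 cells grown to 90% confluency in 35 mm dishes and scratched with a microtip. Incubated without or with compound. Wound closure imaged at 0, 4 and 18 h and expressed as percent closure.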

Ovis aries [11] = species: Ovis aries; test: Binding affinity to goat brain tubulin at 10 uM pre-incubated for 30 mins before 50 uM podophyllotoxin exposure for 30 mins by fluorescence based assay
Method in brief: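 Displacement assay: tubulin was first incubated with the 2-aminoimidazole ligand for 30 min. It was then incubated without or with 50 μM podophyllotoxin or 50 μM CA-4 for a further 30 min. The read-out was the drop in fluorescence of the tubulin–ligand complex.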

MCF7 [12] = test: Induction of cell cycle arrest in human MCF7 cells assessed as accumulation at S phase at 5 nM incubated for 24 hrs by propidium iodide staining based flow cytometry (reference value: 35%); type: functional
Huh-7 = test: Antiproliferative activity against human HuH7 cells incubated for 24 hrs by sulforhodamine B assay; type: functional, cell-based; settings: Huh-7, 24 h; method in brief: as §2
Ovis aries [13] = species: Ovis aries; test: Binding affinity to goat brain tubulin incubated for 15 mins in presence of CA-4 by fluorescence based assay
Method in brief: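 Tubulin (3 μM) preincubated with CA-4 (1–20 μM) in 25 mM PIPES, pH 6.8, 15 min at 25 °C. Then 6 μM compound added for another 15 min at 25 °C. Spectra 420–520 nm taken with excitation 350 nm. Ki from Ki = EC50/(1 + L/Kd). Three sets.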

Ovis aries [14] = species: Ovis aries; test: Binding affinity to goat brain tubulin at 5 and 10 uM incubated for 10 mins by fluorescence based assay
Method in brief: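 Goat brain tubulin (2 μM) incubated 10 min at 25 °C with compound (5 and 10 μM) in 25 mM PIPES, pH 6.8. Ligand fluorescence spectra recorded at 420–520 nm, excitation 350 nm. Done three times.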

Ovis aries [15] = species: Ovis aries; test: Binding affinity to goat brain tubulin incubated for 15 mins in presence of podophyllotoxin by fluorescence based assay
Method in brief: (§4)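 Goat brain tubulin (3 μM) was preincubated with competitor (1–20 μM) in 25 mM PIPES, pH 6.8, for 15 min at 25 °C. The 2-aminoimidazole probe (6 μM) was then added for 15 min at 25 °C. Emission was recorded at 420–520 nm with excitation at 350 nm. Ki was calculated as EC50/(1 + L/Kd). Three sets were run.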

MCF7 [16] = test: Induction of mitosis block in human MCF7 cells at 5 and 10 uM incubated for 24 hrs by immunostaining; type: functional, cell-based
Ovis aries [17] = species: Ovis aries; test: Binding affinity to goat brain tubulin at 6 uM incubated for 10 mins after 10 mins incubation with 10 and 30 uM vinblastine by fluorescence based assay
MCF7 [18] = test: Induction of cell cycle arrest in human MCF7 cells assessed as accumulation at G2/M phase at 10 nM incubated for 24 hrs by propidium iodide staining based flow cytometry (reference value: 16%); type: functional
Ovis aries [19] = species: Ovis aries; test: (§5) Binding affinity to goat brain tubulin incubated for 10 mins by tryptophan fluorescence quenching based assay
Method in brief: (§6)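 Goat brain tubulin (2 μM), purified with 1 M glutamate, incubated 10 min at 25 °C with compound (1–20 μM) in 25 mM PIPES, pH 6.8. Tryptophan fluorescence read with excitation 295 nm. Kd obtained by fitting ΔF = ΔFmax·L/(Kd + L). Four independent sets.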

[20] = as §5; parameters: species or system Ovis aries; method in brief: as §6
MCF7 [21] = test: Induction of cell cycle arrest in human MCF7 cells assessed as accumulation at G1 phase at 10 nM incubated for 24 hrs by propidium iodide staining based flow cytometry (reference value: 49%); type: functional
MCF7 [22] = test: Induction of mitotic spindle disturbance in human MCF7 cells assessed as monopolar spindle formation at 5 and 10 nM incubated for 24 hrs by immunostaining; type: functional, cell-based
Ovis aries [23] = species: Ovis aries; test: Binding affinity to goat brain tubulin at 10 uM pre-incubated for 30 mins before 50 uM CA-4 exposure for 30 mins by fluorescence based assay
Method in brief: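 Tubulin first incubated 30 min with test compound, then 30 min without or with 50 μM CA-4 or 50 μM podophyllotoxin. Read-out is fluorescence of the tubulin–compound complex.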

MCF7 [24] = test: Induction of mitosis block in human MCF7 cells assessed as phospho-histone H3 (Ser10) staining positive cells level at 5 nM incubated for 24 hrs by immunostaining (reference value: 8 +/- 1%); type: functional
Tubulin (Homo sapiens) [25] = target: T1, Tubulin (Homo sapiens); test: Induction of interphase microtubule network depolymerization in human MCF7 cells at 5 nM incubated for 24 hrs by immunostaining method; type: cell-based
EMT6 = test: Antiproliferative activity against drug resistant mouse EMT6/AR1 cells incubated for 24 hrs by sulforhodamine B assay; type: functional, cell-based; settings: EMT6, 24 h; method in brief: as §2
MCF7 [26] = test: Induction of cell cycle arrest in human MCF7 cells assessed as accumulation at G2/M phase at 5 nM incubated for 24 hrs by propidium iodide staining based flow cytometry (reference value: 16%); type: functional
[27] = Binding affinity to goat brain tubulin assessed as reduction in binding of 5-(Quinolin-3-yl)-4-(3,4,5-trimethoxyphenyl)-1H-imidazol-2-amine to tubulin incubated for 15 mins by fluorescence based assay; parameters: species or system Ovis aries; method in brief: as §4
MCF7 [28] = test: Induction of cell cycle arrest in human MCF7 cells assessed as accumulation at G1 phase at 50 nM incubated for 24 hrs by propidium iodide staining based flow cytometry (reference value: 49%); type: functional
MCF7 [29] = test: Induction of cell cycle arrest in human MCF7 cells assessed as accumulation at G2/M phase at 50 nM incubated for 24 hrs by propidium iodide staining based flow cytometry (reference value: 16%); type: functional
MDA-MB-231 [30] = test: Inhibition of cell migration of human MDA-MB-231 cells at 150 nM by wound closure assay; type: functional; method in brief: as §3
MCF7 [31] = test: Induction of cell cycle arrest in human MCF7 cells assessed as accumulation at S phase at 50 nM incubated for 24 hrs by propidium iodide staining based flow cytometry (reference value: 35%); type: functional

Compound: COc1cc(-c2nc(N)[nH]c2-c2cccc(N)c2)cc(OC)c1OC
IC50 (HeLa): 8 µM
IC50 (MCF7 [1]): 6 µM

Compound: COc1ccc(-c2[nH]c(N)nc2-c2cc(OC)c(OC)c(OC)c2)cc1O
IC50 (HeLa): 0.39 µM
IC50 (MCF7 [1]): 0.22 µM

Compound: COc1cc(-c2nc(N)[nH]c2-c2cnc3ccccc3c2)cc(OC)c1OC
Activity (Ovis aries [3]): Active
Activity (MCF7 [4]): 34%
IC50 (HeLa): 0.01 µM
Activity (MCF7 [5]): 10%
IC50 (MDA-MB-231 [6]): 0.096 µM
Activity (Tubulin (Homo sapiens) [7]): Active
IC50 [8]: 1.6 µM
inhibition ([8]; Ovis aries): Dose-dependent effect
IC50 (MCF7 [1]): 0.003 µM
Activity (MCF7 [9]): 26%
inhibition at 0.05 µM (MDA-MB-231 [10]): 56%
Activity (Ovis aries [11]): inactive
Activity (MCF7 [12]): 25%
IC50 (Huh-7): 0.335 µM
Activity (Ovis aries [13]): inactive
Activity (Ovis aries [14]): Active
Activity (Ovis aries [15]): inactive
Activity (MCF7 [16]): Active
Activity (Ovis aries [17]): Active
Activity (MCF7 [18]): 74%
Activity (Ovis aries [19]): Dose-dependent effect
Kd [20]: 1.9 µM
Activity (MCF7 [21]): 16%
Activity (MCF7 [22]): Active
Activity (Ovis aries [23]): inactive
Activity (MCF7 [24]): 15%
Activity (Tubulin (Homo sapiens) [25]): Active
IC50 (EMT6): 0.35 µM
Activity (MCF7 [26]): 40%

Compound: COc1cc(-c2nc(N)[nH]c2-c2cccc(O)c2)cc(OC)c1OC
IC50 (HeLa): 18 µM
IC50 (MCF7 [1]): 53 µM

Compound: COc1ccc(-c2[nH]c(N)nc2-c2cc(OC)c(OC)c(OC)c2)cc1
IC50 (HeLa): 0.166 µM
IC50 [8]: 13 µM
IC50 (MCF7 [1]): 0.174 µM

Compound: COc1cc(-c2nc(N)[nH]c2-c2cccnc2)cc(OC)c1OC
IC50 (HeLa): 4 µM
IC50 (MCF7 [1]): 13 µM

Compound: COc1cc(-c2nc(N)[nH]c2-c2ccc3[nH]ccc3c2)cc(OC)c1OC
IC50 (HeLa): 3 µM
IC50 (MCF7 [1]): 8 µM

Compound: COc1cc([C@@H]2c3cc4c(cc3[C@H](O)[C@H]3COC(=O)[C@H]23)OCO4)cc(OC)c1OC [PODOFILOX]
Kd [27]: 0.3 µM

Compound: COc1cc(-c2nc(N)[nH]c2-c2ccc(N)nc2)cc(OC)c1OC
IC50 (HeLa): 18 µM
IC50 (MCF7 [1]): 21 µM

Compound: COc1ccc(/C=C\c2cc(OC)c(OC)c(OC)c2)cc1O [COMBRETASTATIN A4]
Activity (MCF7 [4]): 51%
IC50 (HeLa): 0.025 µM
Activity (MCF7 [5]): 16%
IC50 (MDA-MB-231 [6]): 0.331 µM
Activity (MCF7 [28]): 14%
IC50 [8]: 1.7 µM
IC50 (MCF7 [1]): 0.018 µM
inhibition at 0.05 µM (MDA-MB-231 [10]): 8%
Activity (MCF7 [12]): 23%
IC50 (Huh-7): 0.43 µM
Activity (MCF7 [18]): 43%
Activity (MCF7 [21]): 41%
Activity (MCF7 [29]): 63%
inhibition at 0.15 µM (MDA-MB-231 [30]): 52%
Kd [27]: 0.68 µM
Activity (MCF7 [31]): 23%
IC50 (EMT6): 0.495 µM
Activity (MCF7 [26]): 26%

More lines, in order of falling IC50 (HeLa), values ahead:

IC50 (HeLa): 34 µM
IC50 (MCF7 [1]): 27 µM
Compound: COc1cc(-c2nc(N)[nH]c2-c2ccccc2)cc(OC)c1OC

IC50 (HeLa): 14 µM
IC50 (MCF7 [1]): 18 µM
Compound: COc1cccc(-c2[nH]c(N)nc2-c2cc(OC)c(OC)c(OC)c2)c1

IC50 (HeLa): 8 µM
IC50 (MCF7 [1]): 12 µM
Compound: COc1cc(-c2nc(N)[nH]c2-c2cc(OC)c(OC)c(OC)c2)cc(OC)c1OC

IC50 (HeLa): 3.4 µM
IC50 (MCF7 [1]): 3 µM
Compound: COc1cc(-c2nc(N)[nH]c2-c2ccc(F)cc2)cc(OC)c1OC

IC50 (HeLa): 3 µM
IC50 (MCF7 [1]): 8 µM
Compound: COc1cc(-c2nc(N)[nH]c2-c2ccc(Cl)cc2)cc(OC)c1OC

IC50 (HeLa): 0.197 µM
IC50 (MCF7 [1]): 0.187 µM
inhibition (Ovis aries [2]): inactive
Compound: Nc1nc(-c2ccccc2)c(-c2ccccc2)[nH]1

IC50 (HeLa): 0.068 µM
IC50 [8]: 11 µM
IC50 (MCF7 [1]): 0.071 µM
Compound: COc1ccc(-c2[nH]c(N)nc2-c2cc(OC)c(OC)c(OC)c2)cc1OC

From ChEMBL document CHEMBL4428028, “Novel Combretastatin-2-aminoimidazole Analogues as Potent Tubulin Assembly Inhibitors: Exploration of Unique Pharmacophoric Impact of Bridging Skeleton and Aryl Moiety” (J Med Chem, 2016)
